Laboratory results: article PMC5720529 (Kidney International Reports, 2016)
Where two headings read alike, the source gives them in different places. Each block holds one molecule with its values, some of them ahead of it.

Experiments:
[1] = Non-covalent plasma protein binding in bovine blood; type: in vitro ADME; conditions: data not shown
[2] = In vitro hemodialysis, condition 1: buffered aqueous solution; type: in vitro ADME
Method in brief: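 Closed-loop in vitro hemodialysis on an Optiflux dialyzer at ambient temperature (~22 °C). Reservoir A held 0.5 L dialysate and no blood; 5 L dialysate was pumped countercurrent from reservoir B. [14C]etelcalcetide plus urea, creatinine and vitamin B12 controls went into reservoir A, with pumps started at once. Both reservoirs were sampled over 2 h for radioactivity and etelcalcetide (acidified, 1% formic acid), then a 20-min Solvable washout.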

[3] = type: in vitro ADME, bovine
Method in brief: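 Same closed-loop dialyzer setup, with reservoir A holding 0.5 L bovine whole blood warmed to 37 °C. Hemodialysis began immediately after [14C]etelcalcetide and urea, creatinine and vitamin B12 controls were spiked in. Sodium heparin (100 U) was added every 30 min. Both reservoirs were sampled over 2 h for radioactivity and etelcalcetide (formic-acid acidified). Dialyzer-bound material was recovered by 20-min Solvable circulation at 50 ml/min.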

[4] = type: in vitro ADME; conditions: condition 3, bovine whole blood, with 3-hour preincubation at 37 °C
Method in brief: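 Bovine whole blood (0.5 L) spiked with [14C]etelcalcetide was preincubated 3 h at 37 °C before closed-loop dialysis (QB 50 ml/min, QD 250 ml/min, countercurrent, 5 L dialysate). Heparin (100 U) was added hourly. Reservoirs A and B were sampled for radioactivity and etelcalcetide, followed by a Solvable washout of the dialyzer.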

[5] = Kinetic model 2 fitted simultaneously to hemodialysis conditions 2 and 3; type: in vitro ADME, bovine
Method in brief: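 Kinetic model 2, an extension of the whole-blood model, was fitted simultaneously to etelcalcetide amounts in reservoirs A and B from all three hemodialysis conditions, using one rate-constant set. Each point was the mean of triplicate samples. Conjugation/deconjugation constants (kc, kdc, kb, kdb) were fixed from model 1; kAB and kBA are forward and reverse dialysis-clearance constants between reservoirs.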

[6] = close to the hematocrit value; cited from earlier work
[7] = CKD patients on hemodialysis; cited from earlier work
[8] = Whole-blood incubations with etelcalcetide and SAPC; type: in vitro ADME; conditions: human whole blood; for sum total of monitored products as % of total M11: etelcalcetide 5 μM
Method in brief: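 Pooled human whole blood (healthy volunteers, n = 3) was incubated in duplicate with [14C]etelcalcetide, unlabelled etelcalcetide or SAPC for up to 6 h at 37 °C, then centrifuged; plasma was acidified with 1% formic acid. TCEP reduction gave total M11; M13 was estimated from the M10 standard curve. Model 1 was fitted by maximum likelihood to duplicate means.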

[9] = cited from earlier work
[10] = human blood; cited from earlier work

bound non-covalently to plasma proteins [1]: 40%
hemodialysis clearance rate relative to biotransformation (conversion to SAPC) ([2]; comparison of dialytic rate constant with kc): > 16 fold
hemodialysis clearance ([2]; condition 1, absence of blood, from kAB, QB 50 ml/min, QD 250 ml/min): 59 mL/min
kBA, reverse rate constant of hemodialysis clearance, reservoir B to A ([2]; model 2 fit, condition 1, absence of blood, mean of triplicate samples): 0.00932 min^–1
14C recovered during the washout period (% of the spiked dose) ([3]; condition 2, Solvable washout after 2-hour hemodialysis): 0.2 % of the spiked dose
intact etelcalcetide dialyzed in the first 15 minutes ([3]; condition 2, bovine whole blood, no preincubation, 2.1 μM, LC-MS/MS): 57%
proportion of the dose eliminated in 2 hours [4]: 24%
hemodialysis clearance as % of blood flow rate ([5]; conditions 2 and 3, presence of bovine blood): ~70%
hemodialysis clearance ([5]; conditions 2 and 3, presence of bovine blood, from kAB, QB 50 ml/min): 36 mL/min
elimination rate constant in blood as % of that in the absence of blood ([5]; in vitro hemodialysis, bovine blood vs dialysate): 60%
kBA, reverse rate constant of hemodialysis clearance, reservoir B to A ([5]; model 2 fit, conditions 2 and 3, bovine blood, mean of triplicate samples): 0.0364 min^–1
[14C]etelcalcetide biotransformation at 25 °C compared with 37 °C ([8]; [14C]etelcalcetide 10 μM, up to 6 hours, LC-14C-HRMS): slower
sum total of monitored products as % of total M11 ([8]; 37 °C, at 1 hour): Approximately 90%
sum total of monitored products as % of total M11 ([8]; 37 °C, at 6 hours): 77%
kdc, rate constant of disulfide exchange SAPC to etelcalcetide (deconjugation) ([8]; model 1 fit (ADAPT 5), 37 °C, mean of duplicate samples): 0.00038 min^–1
Molecule: CC(=O)N[C@H](CSSC[C@H](N)C(=O)O)C(=O)N[C@H](C)C(=O)N[C@H](CCCNC(=N)N)C(=O)N[C@H](CCCNC(=N)N)C(=O)N[C@H](CCCNC(=N)N)C(=O)N[C@H](C)C(=O)N[C@H](CCCNC(=N)N)C(N)=O [etelcalcetide, Etelcalcetide]
blood-to-plasma ratio [6]: ~0.5
plasma half-life [7]: > 170 h
permeability [9]: very low
Non-covalent binding to plasma proteins [10]: ~50%

dose remaining in bovine blood ([3]; condition 2, at 15 minutes, LC-MS/MS): 44%
dose remaining in bovine blood ([3]; condition 2, at 120 minutes, LC-MS/MS): 8%
Molecule: vitamin B12 [reference compound]
